The values below come from ChEMBL document CHEMBL4257553, “Novel organophosphorus aminopyrimidines as unique structural DNA-targeting membrane active inhibitors towards drug-resistant methicillin-resistant Staphylococcus aureus” (Medchemcomm, 2018).

SMILES strings stand for the structures. Converted amounts (≈) assume the structure as drawn. Some results are limits rather than exact numbers.

Format in all cases: functional
In assay [1] the test system is Staphylococcus aureus. The assay is described as follows: Antibacterial activity against Staphylococcus aureus ATCC 25923 after 24 hrs by microbroth dilution method. Conditions: ATCC 25923, 24 h. Put shortly: (§1)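 Tested by CLSI-standard broth microdilution against a panel of eleven bacterial strains, Gram-positive and Gram-negative, including MRSA.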
A general note: Dilution methods test growth across graded concentrations, often in twofold steps.

The subject of the next assay is Enterococcus faecalis. The assay is described as follows: Antibacterial activity against Enterococcus faecalis after 24 hrs by microbroth dilution method. Put shortly: as §1
Assay [2] concerns Pseudomonas aeruginosa. The assay is described as follows: Antibacterial activity against Pseudomonas aeruginosa after 24 hrs by microbroth dilution method. An outline of the steps:
as §1

A further assay deals with Klebsiella pneumoniae. Kind of assay: Antibacterial activity against Klebsiella pneumoniae after 24 hrs by microbroth dilution method. An outline of the steps: as §1
The test system of assay [3] is Escherichia coli. Kind of assay: Antibacterial activity against Escherichia coli ATCC 25922 after 24 hrs by microbroth dilution method. Conditions: ATCC 25922, 24 h. Put shortly: as §1
The test system of assay [4] is Staphylococcus aureus. The assay is described as follows: Antibacterial activity against Staphylococcus aureus after 24 hrs by microbroth dilution method. An outline of the steps: as §1
The test system of assay [5] is Staphylococcus aureus. Kind of assay: Antibacterial activity against Staphylococcus aureus ATCC 29213 after 24 hrs by microbroth dilution method. The following applies: ATCC 29213, 24 h. Put shortly: as §1
Assay [6] deals with Escherichia coli. The assay is described as follows: Antibacterial activity against Escherichia coli after 24 hrs by microbroth dilution method. An outline of the steps: as §1
Assay [7] deals with Aspergillus fumigatus. The assay is described as follows: Antifungal activity against Aspergillus fumigatus after 24 hrs by microbroth dilution method.
Assay [8] has as its system Pseudomonas aeruginosa. Kind of assay: Antibacterial activity against Pseudomonas aeruginosa ATCC 27853 after 24 hrs by microbroth dilution method. The following applies: ATCC 27853, 24 h. Put shortly: as §1
Assay [9] deals with Staphylococcus aureus. Kind of assay: Antibacterial activity against methicillin resistant Staphylococcus aureus after 24 hrs by microbroth dilution method. Put shortly: as §1
For the next assay, the system named is Acinetobacter baumannii. Kind of assay: Antibacterial activity against Acinetobacter baumannii after 24 hrs by microbroth dilution method. An outline of the steps:
as §1

Assay [10] concerns Aspergillus fumigatus. The assay is described as follows: Potency index, ratio of fluconazole MIC to compound MIC for antifungal activity against Aspergillus fumigatus.

As to `CCOP(=O)(OCC)C(Nc1ncccn1)c1ccc(C)cc1` (stereo not given), the MIC – broadly, the smallest concentration in the dilution series that meets the test's criterion for growth inhibition – against Staphylococcus aureus [1] is 16 µg/mL (≈ 47.7 µM); against Enterococcus faecalis, 8 µg/mL (≈ 23.9 µM); against Pseudomonas aeruginosa [2], 256 µg/mL (≈ 763 µM); in the assay with Klebsiella pneumoniae it was 128 µg/mL (≈ 382 µM); against Escherichia coli [3], 128 µg/mL (≈ 382 µM); in the assay with Staphylococcus aureus [4], 256 µg/mL (≈ 763 µM). For the same molecule, the MIC against Staphylococcus aureus [5] was 256 µg/mL (≈ 763 µM); against Escherichia coli [6], 256 µg/mL (≈ 763 µM); against Aspergillus fumigatus [7], above 16 µg/mL; in the assay with Pseudomonas aeruginosa [8], 64 µg/mL (≈ 191 µM); in the assay with Staphylococcus aureus [9], 128 µg/mL (≈ 382 µM); in the assay on Acinetobacter baumannii, 128 µg/mL (≈ 382 µM). In the assay with Aspergillus fumigatus [10], the Ratio was 16.

Take `CCOP(=O)(OCC)C(Nc1ncccn1)c1ccc2oc(=O)ccc2c1` (stereo not given): the MIC turned out to be 64 µg/mL (≈ 164 µM) with Staphylococcus aureus [1]; 512 µg/mL (≈ 1320 µM) in the assay with Enterococcus faecalis; 64 µg/mL (≈ 164 µM) in the assay on Pseudomonas aeruginosa [2]; 512 µg/mL (≈ 1320 µM) against Klebsiella pneumoniae; 256 µg/mL (≈ 658 µM) in the assay with Escherichia coli [3]; 128 µg/mL (≈ 329 µM) in the assay on Staphylococcus aureus [4]. Moreover, the MIC against Staphylococcus aureus [5] was 128 µg/mL (≈ 329 µM); in the assay on Escherichia coli [6] it was 512 µg/mL (≈ 1320 µM); in the assay on Aspergillus fumigatus [7], above 16 µg/mL; in the assay on Pseudomonas aeruginosa [8], 512 µg/mL (≈ 1320 µM); in the assay with Staphylococcus aureus [9], 256 µg/mL (≈ 658 µM); against Acinetobacter baumannii, 64 µg/mL (≈ 164 µM). For the same molecule, in the assay with Aspergillus fumigatus [10], the Ratio was found to be 16.

On to `O=[N+]([O-])c1ccc(C(Nc2ncccn2)P(=O)(O)O)cc1` (stereo not given), for which the MIC is 128 µg/mL (≈ 413 µM) against Staphylococcus aureus [1]; 128 µg/mL (≈ 413 µM) against Enterococcus faecalis; 128 µg/mL (≈ 413 µM) with Pseudomonas aeruginosa [2]; 256 µg/mL (≈ 825 µM) against Klebsiella pneumoniae; 128 µg/mL (≈ 413 µM) in the assay with Escherichia coli [3]; 128 µg/mL (≈ 413 µM) in the assay on Staphylococcus aureus [4]. In addition, the MIC in the assay with Staphylococcus aureus [5] is 128 µg/mL (≈ 413 µM); in the assay on Escherichia coli [6], 128 µg/mL (≈ 413 µM); in the assay with Aspergillus fumigatus [7] it was above 16 µg/mL; with Pseudomonas aeruginosa [8], 256 µg/mL (≈ 825 µM); with Staphylococcus aureus [9], 128 µg/mL (≈ 413 µM); with Acinetobacter baumannii, 256 µg/mL (≈ 825 µM). Moreover, the Ratio in the assay with Aspergillus fumigatus [10] was determined as 16.

For the molecule `CCOP(=O)(OCC)C(Nc1ncccn1)c1ccc([N+](=O)[O-])cc1` (stereo not given), the MIC against Staphylococcus aureus [1] was 8 µg/mL (≈ 21.8 µM); in the assay with Enterococcus faecalis it was 32 µg/mL (≈ 87.4 µM); in the assay with Pseudomonas aeruginosa [2] it was 256 µg/mL (≈ 699 µM); against Klebsiella pneumoniae, 256 µg/mL (≈ 699 µM); against Escherichia coli [3] it was 128 µg/mL (≈ 349 µM); in the assay on Staphylococcus aureus [4] it was 256 µg/mL (≈ 699 µM). Moreover, the MIC was 256 µg/mL (≈ 699 µM) in the assay on Staphylococcus aureus [5]; 256 µg/mL (≈ 699 µM) in the assay with Escherichia coli [6]; above 16 µg/mL against Aspergillus fumigatus [7]; 16 µg/mL (≈ 43.7 µM) in the assay with Pseudomonas aeruginosa [8]; 128 µg/mL (≈ 349 µM) with Staphylococcus aureus [9]; 128 µg/mL (≈ 349 µM) with Acinetobacter baumannii. For the same molecule, the Ratio in the assay with Aspergillus fumigatus [10] is listed as 16.

`C#CCn1c(CCCC)nc(Cl)c1C(Nc1ncccn1)P(=O)(OCC)OCC` (stereo not given): the MIC in the assay with Staphylococcus aureus [1] stood at 32 µg/mL (≈ 72.7 µM); in the assay with Enterococcus faecalis, 256 µg/mL (≈ 582 µM); in the assay on Pseudomonas aeruginosa [2], 256 µg/mL (≈ 582 µM); against Klebsiella pneumoniae, 256 µg/mL (≈ 582 µM); with Escherichia coli [3] it was 128 µg/mL (≈ 291 µM); against Staphylococcus aureus [4] it was 64 µg/mL (≈ 145 µM). Moreover, the MIC with Staphylococcus aureus [5] is 256 µg/mL (≈ 582 µM); against Escherichia coli [6], 256 µg/mL (≈ 582 µM); in the assay with Aspergillus fumigatus [7], above 16 µg/mL; in the assay with Pseudomonas aeruginosa [8] it was 256 µg/mL (≈ 582 µM); against Staphylococcus aureus [9], 128 µg/mL (≈ 291 µM); against Acinetobacter baumannii, 128 µg/mL (≈ 291 µM). In the assay on Aspergillus fumigatus [10], the Ratio came out at 16.

Turning to `CCn1cc(C(=O)O)c(=O)c2cc(F)c(N3CCNCC3)cc21` [NORFLOXACIN], the MIC against Staphylococcus aureus [1] was 1 µg/mL (≈ 3.13 µM); with Enterococcus faecalis, 4 µg/mL (≈ 12.5 µM); against Pseudomonas aeruginosa [2] it was 2 µg/mL (≈ 6.26 µM); in the assay on Klebsiella pneumoniae, 4 µg/mL (≈ 12.5 µM); in the assay on Escherichia coli [3] it was 8 µg/mL (≈ 25.1 µM); in the assay with Staphylococcus aureus [4], 0.5 µg/mL (≈ 1.57 µM). Further, the MIC is 2 µg/mL (≈ 6.26 µM) against Staphylococcus aureus [5]; 16 µg/mL (≈ 50.1 µM) with Escherichia coli [6]; 0.5 µg/mL (≈ 1.57 µM) against Pseudomonas aeruginosa [8]; 8 µg/mL (≈ 25.1 µM) in the assay with Staphylococcus aureus [9]; 8 µg/mL (≈ 25.1 µM) with Acinetobacter baumannii.

For `CCOP(=O)(OCC)C(Nc1ncccn1)c1ccc2c(c1)c1cc(C=O)ccc1n2CC` (stereo not given), the MIC was 256 µg/mL (≈ 549 µM) against Staphylococcus aureus [1]; 16 µg/mL (≈ 34.3 µM) in the assay on Enterococcus faecalis; 256 µg/mL (≈ 549 µM) in the assay with Pseudomonas aeruginosa [2]; 256 µg/mL (≈ 549 µM) against Klebsiella pneumoniae; 256 µg/mL (≈ 549 µM) against Escherichia coli [3]; 256 µg/mL (≈ 549 µM) in the assay on Staphylococcus aureus [4]. Further, the MIC was 256 µg/mL (≈ 549 µM) with Staphylococcus aureus [5]; 512 µg/mL (≈ 1100 µM) against Escherichia coli [6]; above 16 µg/mL with Aspergillus fumigatus [7]; 256 µg/mL (≈ 549 µM) against Pseudomonas aeruginosa [8]; 128 µg/mL (≈ 274 µM) in the assay on Staphylococcus aureus [9]; 128 µg/mL (≈ 274 µM) with Acinetobacter baumannii. In the assay on Aspergillus fumigatus [10], the Ratio is on record as 16.

Consider `CCOP(=O)(OCC)C(Nc1ncccn1)c1ccc(OC)cc1` (stereo not given), for which the minimal inhibitory concentration (MIC) with Staphylococcus aureus [1] amounted to 64 µg/mL (≈ 182 µM); in the assay on Enterococcus faecalis, 64 µg/mL (≈ 182 µM); with Pseudomonas aeruginosa [2], 128 µg/mL (≈ 364 µM); with Klebsiella pneumoniae, 256 µg/mL (≈ 729 µM); against Escherichia coli [3] it was 256 µg/mL (≈ 729 µM); against Staphylococcus aureus [4] it was 256 µg/mL (≈ 729 µM). The MIC was 256 µg/mL (≈ 729 µM) in the assay on Staphylococcus aureus [5]; 256 µg/mL (≈ 729 µM) with Escherichia coli [6]; above 16 µg/mL in the assay with Aspergillus fumigatus [7]; 4 µg/mL (≈ 11.4 µM) in the assay with Pseudomonas aeruginosa [8]; 256 µg/mL (≈ 729 µM) with Staphylococcus aureus [9]; 128 µg/mL (≈ 364 µM) in the assay with Acinetobacter baumannii. The Ratio in the assay on Aspergillus fumigatus [10] worked out at 16.

Turning to `CCOP(=O)(OCC)C(Nc1ncccn1)c1ccc(F)cc1` (stereo not given), the MIC against Staphylococcus aureus [1] worked out at 64 µg/mL (≈ 189 µM); with Enterococcus faecalis, 64 µg/mL (≈ 189 µM); in the assay with Pseudomonas aeruginosa [2] it was 128 µg/mL (≈ 377 µM); against Klebsiella pneumoniae, 128 µg/mL (≈ 377 µM); in the assay with Escherichia coli [3], 256 µg/mL (≈ 754 µM); in the assay on Staphylococcus aureus [4] it was 256 µg/mL (≈ 754 µM). The MIC is 256 µg/mL (≈ 754 µM) in the assay on Staphylococcus aureus [5]; 256 µg/mL (≈ 754 µM) against Escherichia coli [6]; above 16 µg/mL against Aspergillus fumigatus [7]; 64 µg/mL (≈ 189 µM) in the assay with Pseudomonas aeruginosa [8]; 256 µg/mL (≈ 754 µM) in the assay with Staphylococcus aureus [9]; 128 µg/mL (≈ 377 µM) in the assay on Acinetobacter baumannii. In the assay with Aspergillus fumigatus [10], the Ratio is on record as 16.
